Measurements taken from ChEMBL document CHEMBL1149101, “New antibacterial agents derived from the DNA gyrase inhibitor cyclothialidine” (J Med Chem, 2004).
≈ marks a conversion by molar mass, not a printed value.

Tests used:
Staphylococcus aureus [1] = assay: Minimum inhibitory concentration against Staphylococcus aureus; format: functional
[2] = Range for minimum inhibitory concentration against Staphylococcus aureus; 0.5->[…]; format: functional
[3] = Range for minimum inhibitory concentration against Staphylococcus aureus; 0.06->64; format: functional
[4] = Range for minimum inhibitory concentration against Enterococcus faecalis; 1-4; format: functional
[5] = Range for minimum inhibitory concentration against Staphylococcus aureus; 0.5-2; format: functional
Staphylococcus aureus [6] = assay: In vivo effective dose was determined in septicaemic mice (Staphylococcus aureus Smith) when administration iv; format: functional
Method in brief: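 Compound given iv as a gelatine microsuspension at 1 and 3 h post-challenge, 5 mice per group. ED50 (mg/kg) from day-4 survival by probit analysis.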

[7] = test system: Stenotrophomonas maltophilia; assay: Minimum inhibitory concentration against Xanthomonas maltophilia AC739; format: functional
Method in brief: (§1)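 NCCLS agar dilution on Mueller–Hinton agar, compound incorporated into melted medium at 50 °C. Inoculum about 10⁴ CFU/spot from diluted overnight cultures, multipoint-applied.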

[8] = Minimum inhibitory concentration against Enterococcus faecalis
Escherichia coli = assay: Minimum inhibitory concentration against Escherichia coli 25922; format: functional; method in brief: as §1
Enterococcus faecalis [9] = assay: Minimum inhibitory concentration against Enterococcus faecalis; format: functional
Method in brief: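 Agar dilution per NCCLS on Mueller–Hinton agar, strain E. faecalis 6 (listed as S. faecalis 6). Compound incorporated into melted medium at 50 °C just before pouring plates. Inoculum about 10⁴ CFU/spot from diluted overnight culture, applied with multipoint inoculator.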

Mus musculus = organism: Mus musculus; assay: Percentage of binding to the mice plasma protein was determined; format: functional
[10] = Range for minimum inhibitory concentration against Staphylococcus aureus 0.5->[…]; format: functional
[11] = Range for minimum inhibitory concentration against Staphylococcus aureus; 4->64; format: functional
Streptococcus pyogenes = assay: Minimum inhibitory concentration against Streptococcus pyogenes b15
Staphylococcus aureus [12] = assay: Minimum inhibitory concentration against Staphylococcus aureus 887; format: functional
Method in brief: (§2)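 Agar dilution per NCCLS in BB2 agar + 1% Isovitalex + 7.5% sheep blood + menadione, compound added to melted medium at 50 °C. About 10⁴ CFU/spot from diluted overnight cultures, multipoint-inoculated.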

[13] = target: T1, DNA gyrase (Escherichia coli) (UniProt P0AES6+P0AES4)
Enterococcus faecalis [14] = assay: Minimum inhibitory concentration against Enterococcus faecalis 6; format: functional; method in brief: as §1
Staphylococcus aureus [15] = assay: Minimum inhibitory concentration against Staphylococcus aureus Smith; format: functional; method in brief: as §1
Micrococcus luteus = assay: Minimum inhibitory concentration against Micrococcus luteus ATCC 8340; format: functional; method in brief: as §2
[16] = test system: Staphylococcus epidermidis; assay: Minimum inhibitory concentration against Staphylococcus epidermidis 16/2; format: functional; method in brief: as §1
Neisseria meningitidis = assay: Minimum inhibitory concentration against Neisseria meningitides 69480; format: functional; method in brief: as §2
Staphylococcus aureus [17] = assay: Minimum inhibitory concentration against Staphylococcus aureus ATCC 25923; format: functional; method in brief: as §1
[18] = Range for minimum inhibitory concentration against Enterococcus faecalis;4-8; format: functional
[19] = Range for minimum inhibitory concentration against Enterococcus faecium; 2-8; format: functional
HeLa = assay: Cytotoxicity in HeLa cells; format: cell-based
[20] = target: T1, DNA gyrase (Escherichia coli); assay: Maximum noneffective concentration against Escherichia coli DNA gyrase; format: protein-complex assay
Method in brief: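 Gyrase A2B2 complex reconstituted from equimolar subunits (25 °C, 0.5 h). Relaxed pUC18 DNA incubated with enzyme at 37 °C for 0.5 h, compound 0.001–100 μg/mL. Products resolved on 0.8% agarose gel. MNEC, read visually, is the highest concentration still allowing complete plasmid supercoiling.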

[21] = Streptococcus pyogenes, read-out: MIC
[22] = Staphylococcus aureus, read-out: MIC
[23] = Staphylococcus aureus, ATCC 25923, read-out: MIC

| Compound | MIC50 (Staphylococcus aureus [1]) [µg/mL] | MIC90 (Staphylococcus aureus [1]) [µg/mL] | MIC [7] [µg/mL] | MIC (Escherichia coli) [µg/mL] | MIC (Streptococcus pyogenes; [21]) [µg/mL] | MNEC [13] [µg/mL] | MIC (Enterococcus faecalis [14]) [µg/mL] | MIC (Staphylococcus aureus [15]; [22]) [µg/mL] | MIC [16] [µg/mL] | MIC (Staphylococcus aureus [17]; [23]) [µg/mL] | also measured |
| --- | --- | --- | --- | --- | --- | --- | --- | --- | --- | --- | --- |
| O=C(O)c1cn(C2CC2)c2cc(N3CCNCC3)c(F)cc2c1=O [CIPROFLOXACIN] | 0.5 (≈ 1.51 µM) | > 16 | – | – | – | – | – | – | – | – | Range [2]: 16 µg/mL |
| CC[C@H]1OC(=O)[C@H](C)[C@@H](O[C@H]2C[C@@](C)(OC)[C@@H](O)[C@H](C)O2)[C@H](C)[C@@H](O[C@@H]2O[C@H](C)C[C@H](N(C)C)[C@H]2O)[C@](C)(O)C[C@@H](C)C(=O)[C@H](C)[C@@H](O)[C@]1(C)O [ERYTHROMYCIN] | > 16 | > 16 | – | – | – | – | – | – | – | – | Range [2]: 16 µg/mL |
| C[C@@H](O)[C@H]1C(=O)N2C(C(=O)O)=C(SCCNC=N)C[C@H]12 [IMIPENEM ANHYDROUS] | 4 (≈ 13.4 µM) | 16 (≈ 53.4 µM) | – | – | – | – | – | – | – | – | Range [3]: 64 µg/mL |
| CN[C@H](CC(C)C)C(=O)N[C@H]1C(=O)N[C@@H](CC(N)=O)C(=O)N[C@H]2C(=O)N[C@H]3C(=O)N[C@H](C(=O)N[C@H](C(=O)O)c4cc(O)cc(O)c4-c4cc3ccc4O)[C@H](O)c3ccc(c(Cl)c3)Oc3cc2cc(c3O[C@@H]2O[C@H](CO)[C@@H](O)[C@H](O)[C@H]2O[C@H]2C[C@](C)(N)[C@H](O)[C@H](C)O2)Oc2ccc(cc2Cl)[C@H]1O [VANCOMYCIN] | 1 (≈ 0.69 µM) | 2 (≈ 1.38 µM) | > 64 | > 64 | – | – | – | – | – | – | Range [4]: 4 µg/mL; Range [5]: 2 µg/mL; ED50 (Staphylococcus aureus [6]): 1.5 mg/kg; MIC90 [8]: 4 µg/mL (≈ 2.76 µM); MIC50 (Enterococcus faecalis [9]): 2 µg/mL (≈ 1.38 µM); Activity (Mus musculus): 25% |
| CN(C)[C@@H]1C(O)=C(C(N)=O)C(=O)[C@@]2(O)C(O)=C3C(=O)c4c(O)cccc4[C@@](C)(O)[C@H]3C[C@@H]12 [TETRACYCLINE] | > 16 | > 16 | – | – | – | – | – | – | – | – | Range [10]: 16 µg/mL |
| COc1cccc(OC)c1C(=O)N[C@@H]1C(=O)N2[C@@H]1SC(C)(C)[C@@H]2C(=O)O [METHICILLIN] | 32 (≈ 84.1 µM) | > 64 | – | – | – | – | – | – | – | – | Range [11]: 64 µg/mL |
| COC(=O)[C@@H]1CSCc2c(O)cc(OC)c(C)c2C(=O)OCC(NC(=O)OC(C)(C)C)C(=O)N1 (stereo partly drawn) | – | – | > 64 | > 64 | 64 (≈ 128 µM) | 0.2 | 64 (≈ 128 µM) | 128 (≈ 257 µM) | 64 (≈ 128 µM) | > 64 | MIC (Streptococcus pyogenes): 64 µg/mL (≈ 128 µM); MIC (Staphylococcus aureus [12]): 64 µg/mL (≈ 128 µM); MIC (Micrococcus luteus): 16 µg/mL (≈ 32.1 µM); MIC (Neisseria meningitidis): 16 µg/mL (≈ 32.1 µM) |
| CO[C@@H]1[C@@H](OC(N)=O)[C@@H](O)[C@H](Oc2ccc3c(O)c(NC(=O)c4ccc(O)c(CC=C(C)C)c4)c(=O)oc3c2C)OC1(C)C [NOVOBIOCIN] | – | – | > 64 | > 64 | 1 (≈ 1.63 µM) | – | 4 (≈ 6.53 µM) | 0.12 (≈ 0.196 µM) | 0.25 (≈ 0.408 µM) | 0.25 (≈ 0.408 µM) | ED50 (Staphylococcus aureus [6]): 3 mg/kg; Range [18]: 8 µg/mL; Range [19]: 8 µg/mL; MIC50 (Enterococcus faecalis [9]): 4 µg/mL (≈ 6.53 µM); MIC90 (Enterococcus faecalis [9]): 8 µg/mL (≈ 13.1 µM) |
| COC(=O)[C@@H]1CSCc2c(O)cc(OC)c(C)c2C(=O)OCC/C(S)=N/1 | – | – | 8 (≈ 20 µM) | > 64 | 4 (≈ 10 µM) | 0.05 | 4 (≈ 10 µM) | 2 (≈ 5.01 µM) | 0.5 (≈ 1.25 µM) | 2 (≈ 5.01 µM) | MIC (Staphylococcus aureus [15]): 2 µg/mL (≈ 5.01 µM); MIC (Staphylococcus aureus [17]): 2 µg/mL (≈ 5.01 µM) |
| COC(=O)[C@@H]1CSCc2c(O)cc(O)c(C)c2C(=O)OCC(NC(=O)OC(C)(C)C)C(=O)N1 (stereo partly drawn) | – | – | > 64 | > 64 | 32 (≈ 66 µM) | 0.2 | 64 (≈ 132 µM) | 128 (≈ 264 µM) | 64 (≈ 132 µM) | > 64 | MIC (Streptococcus pyogenes): 64 µg/mL (≈ 132 µM); MIC (Staphylococcus aureus [12]): > 64 µg/mL; MIC (Micrococcus luteus): 16 µg/mL (≈ 33 µM); MIC (Neisseria meningitidis): 16 µg/mL (≈ 33 µM) |
| COC(=O)[C@@H]1CSCc2c(O)cc(OC)c(C)c2C(=O)OCCCCC(=O)N1 | – | – | 16 (≈ 38.9 µM) | > 64 | 4 (≈ 9.72 µM) | 0.05 | 4 (≈ 9.72 µM) | 2 (≈ 4.86 µM) | 1 (≈ 2.43 µM) | 4 (≈ 9.72 µM) | IC50 (HeLa): > 50 µg/mL; MIC (Staphylococcus aureus [15]): 2 µg/mL (≈ 4.86 µM); MIC (Staphylococcus aureus [17]): 4 µg/mL (≈ 9.72 µM) |
| COc1cc(O)c2c(c1C)C(=O)O[C@H](CO)CCC/C(S)=N/[C@H](c1nc(C)no1)CSC2 | – | – | 4 (≈ 8.31 µM) | > 64 | 0.5 (≈ 1.04 µM) | 0.005 | 0.5 (≈ 1.04 µM) | 0.5 (≈ 1.04 µM) | < 0.12 | 0.5 (≈ 1.04 µM) | ED50 (Staphylococcus aureus [6]): 8.5 mg/kg |
| COC(=O)[C@@H]1CSCc2c(O)cc(OC)c(C)c2C(=O)OCCC(=O)N1 | – | – | > 64 | > 64 | – | 0.25 | > 64 | 64 (≈ 167 µM) | 8 (≈ 20.9 µM) | > 64 | MIC (Staphylococcus aureus [12]): > 64 µg/mL; MNEC [20]: 0.5 µg/mL; MIC (Micrococcus luteus): 16 µg/mL (≈ 41.7 µM); MIC (Neisseria meningitidis): 32 µg/mL (≈ 83.5 µM); MIC (Staphylococcus aureus [17]): 64 µg/mL (≈ 167 µM) |
